Data published in paper PMC3742633 (Molecular cancer therapeutics, 2013).

Tests used:
A498 = assay: NCI 60 cell line screen, Sulforhodamine B Assay; type: cell-based; details: Homo sapiens, A498, 48 h
Procedure, shortened: (§1)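 Run through the NCI-60 screening service: human cancer cell lines exposed to test compound for 48 h. Growth read as cellular protein content by sulforhodamine B staining, and GI50 derived from this.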

OVCAR-5 = assay: NCI 60 cell line screen, Sulforhodamine B Assay; type: cell-based; details: Homo sapiens, OVCAR-5, 48 h
Procedure, shortened: as §1

SK-OV-3 = assay: NCI 60 cell line screen, Sulforhodamine B Assay; type: cell-based; details: Homo sapiens, SK-OV-3, 48 h
Procedure, shortened: (§2)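 Run through the National Cancer Institute 60 cell line screening service on its panel of 59 human cancer lines in vitro. Cytostatic/toxic effect was read as cellular protein content (sulforhodamine B) over 48 h.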

OVCAR-3 = assay: NCI 60 cell line screen, Sulforhodamine B Assay; type: cell-based; details: Homo sapiens, OVCAR-3, 48 h
Procedure, shortened: as §1

ACHN = assay: NCI 60 cell line screen, Sulforhodamine B Assay; type: cell-based; details: Homo sapiens, 48 h
Procedure, shortened: as §1

HCC-2998 = assay: NCI 60 cell line screen, Sulforhodamine B Assay; type: cell-based; details: Homo sapiens, HCC 2998, 48 h
Procedure, shortened: as §1

SK-MEL-2 = assay: NCI 60 cell line screen, Sulforhodamine B Assay; type: cell-based; details: Homo sapiens, SK-MEL-2, 48 h
Procedure, shortened: as §1

SW-620 = assay: NCI 60 cell line screen, Sulforhodamine B Assay; type: cell-based; details: Homo sapiens, SW-620, 48 h
Procedure, shortened: as §2

HOP-92 = assay: NCI 60 cell line screen, Sulforhodamine B Assay; type: cell-based; details: Homo sapiens, HOP-92, 48 h
Procedure, shortened: as §1

HCT-116 = assay: NCI 60 cell line screen, Sulforhodamine B Assay; type: cell-based; details: Homo sapiens, HCT-116, 48 h
Procedure, shortened: as §1

IGROV1 = assay: NCI 60 cell line screen, Sulforhodamine B Assay; type: cell-based; details: Homo sapiens, IGROV-1, 48 h
Procedure, shortened: as §1

HS 578T = assay: NCI 60 cell line screen, Sulforhodamine B Assay; type: cell-based; details: Homo sapiens, 48 h
Procedure, shortened: as §1

KM12 = assay: NCI 60 cell line screen, Sulforhodamine B Assay; type: cell-based; details: Homo sapiens, KM12, 48 h
Procedure, shortened: as §1

OVCAR-8 = assay: NCI 60 cell line screen, Sulforhodamine B Assay; type: cell-based; details: Homo sapiens, OVCAR-8, 48 h
Procedure, shortened: as §1

MALME-3M = assay: NCI 60 cell line screen, Sulforhodamine B Assay; type: cell-based; details: Homo sapiens, 48 h
Procedure, shortened: as §1

NCI/ADR-RES = assay: NCI 60 cell line screen, Sulforhodamine B Assay; type: cell-based; details: Homo sapiens, 48 h
Procedure, shortened: as §1

UO-31 = assay: NCI 60 cell line screen, Sulforhodamine B Assay; type: cell-based; details: Homo sapiens, UO-31, 48 h
Procedure, shortened: as §2

UACC-257 = assay: NCI 60 cell line screen, Sulforhodamine B Assay; type: cell-based; details: Homo sapiens, UACC-257, 48 h
Procedure, shortened: as §2

LLC tumors = assay: Lewis lung carcinoma; type: in vivo, C57Bl/6 mice
Procedure, shortened: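 C57Bl/6 mice (20 g) given 1×10^6 LLC cells s.c. in PBS. At 150–200 mg tumor mass, groups of 8 randomized to DMSO or test compound 25 mg/kg i.p. (methods: every 3 days ×4). Blinded caliper tumor mass and body mass recorded daily; lungs examined for metastases after 14 days. Separate subgroup at day 4: tumors assayed for F26BP, plus H&E and anti-cleaved caspase 3 immunohistochemistry on formalin-fixed paraffin sections.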

UACC-62 = assay: NCI 60 cell line screen, Sulforhodamine B Assay; type: cell-based; details: Homo sapiens, UACC-62, 48 h
Procedure, shortened: as §2

Jurkat and H522 cells [1] = assay: Intracellular ATP bioluminescence assay; type: cell-based, human
Procedure, shortened: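 After plating at 1×10^5 cells/well (24 h, 37°C, 5% CO2) and 3 h test compound exposure, adherent cells were washed with cold PBS, lysed in passive lysis buffer and scraped. One freeze (−80°C)/thaw (37°C) cycle, cleared at 4°C. ATP read by firefly luciferase/D-luciferin luminescence at 560 nm against an ATP standard curve, as nmol/mg BCA protein.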

Jurkat and H522 cells [2] = assay: F26BP measurement in cells; type: cell-based, human; details: three hours exposure
Procedure, shortened: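 Cells plated at 1×10^5/well, 24 h in RPMI or DMEM (5% CO2, 37°C), then exposed to test compound for 3 h. Cells triturated, washed twice in PBS, dissolved in […] NaOH. F26BP measured by coupled enzyme reaction and normalized to BCA protein. Triplicate or quadruplicate; unpaired two-tailed t-test.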

T-47D = assay: NCI 60 cell line screen, Sulforhodamine B Assay; type: cell-based; details: Homo sapiens, T47D, 48 h
Procedure, shortened: as §2

U-87 glioblastoma cells = assay: U-87 MG xenograft tumor growth; type: in vivo, Balb/C athymic mice; details: 25 mg/kg i.p. every 3 days × 4; compared with temozolomide
Procedure, shortened: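 U-87 MG cells from exponential culture (DMEM, 10% FCS) were washed and resuspended in PBS, and 1×10^6 cells were injected s.c. into 20 g Balb/C athymic mice. At 150–200 mg, tumours were randomised to DMSO, test compound (25 mg/kg i.p. every 3 days ×4) or temozolomide (30 mg/kg p.o., 3 days on/3 off). Blinded daily caliper mass = width²×length/2. Two experiments, n=8/group, mean±SD, unpaired two-tailed t-test.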

purified PFK-1 = assay: Activity of purified PFK-1; type: biochemical; details: up to 100 μM; data not shown
[3] = tested on: Jurkat T cell leukemia cells; assay: Cell viability, trypan blue exclusion; type: cell-based; details: Homo sapiens, 48 h, read-out: IC50 cytotoxic effects (viability)
[4] = tested on: H522 human lung adenocarcinoma cells; assay: Cell viability, trypan blue exclusion; type: cell-based; details: NCI-H522, 48 h, read-out: IC50 cytotoxic effects (viability)
MDA-MB-468 = assay: NCI 60 cell line screen, Sulforhodamine B Assay; type: cell-based; details: Homo sapiens, MDA-MB-468, 48 h
Procedure, shortened: as §1

[5] = four days after initiation, n=4

## O=C(C=Cc1ccc2ccccc2n1)c1ccncc1 [PFK15, 1-(4-pyridinyl)-3-(2-quinolinyl)-2-propen-1-one]
A498
  GI50: 11.8 µM
OVCAR-5
  GI50: 5.37 µM
SK-OV-3
  GI50: 15.1 µM
OVCAR-3
  GI50: 3.16 µM
ACHN
  GI50: 2.04 µM
HCC-2998
  GI50: 1.91 µM
SK-MEL-2
  GI50: 6.46 µM
SW-620
  GI50: 1.7 µM
HOP-92
  GI50: 3.02 µM
HCT-116
  GI50: 1.32 µM
IGROV1
  GI50: 4.37 µM
HS 578T
  GI50: 20.9 µM
KM12
  GI50: 1.95 µM
OVCAR-8
  GI50: 1.82 µM
MALME-3M
  GI50: 3.31 µM
NCI/ADR-RES
  GI50: 3.89 µM
UO-31
  GI50: 1.62 µM
UACC-257
  GI50: 3.98 µM
LLC tumors; PFK15 i.p., C57Bl/6 mice
  effect on body mass of LLC-bearing mice: without a major effect
LLC tumors; PFK15 i.p., C57Bl/6 mice, 14 days
  growth of established LLC tumors: statistically significant reduction
LLC tumors; after 14 days
  lung metastases in LLC-bearing mice: no lung metastases
LLC tumors; [5]
  cells positive for cleaved caspase 3 by immunohistochemistry: marked increase
  tumor-associated F26BP: reduced
UACC-62
  GI50: 2.51 µM
Jurkat and H522 cells [1]; 5 mM glucose + 1 mM pyruvate, p value = 0.0017
  PFK15-mediated ATP depletion [% control]: 45.62 ± 1.72%
Jurkat and H522 cells [1]; 5 mM glucose alone
  PFK15-mediated ATP depletion [% control]: 5.29 ± 0.85%
Jurkat and H522 cells [1]; addition of 4 mM glutamine, data not shown
  reversal of ATP depletion by glutamine: could not be significantly reversed
Jurkat and H522 cells [1]; addition of 10 mM lactate, data not shown
  reversal of ATP depletion by lactate: could not be significantly reversed
Jurkat and H522 cells [1]; three hours exposure, Jurkat and H522
  effect on intracellular ATP: reduced
Jurkat and H522 cells [2]
  effect on F26BP: reduced
T-47D
  GI50: 3.63 µM
U-87 glioblastoma cells
  activity against glioblastoma growth (U-87 MG): lower than that observed by temozolomide
Purified PFK-1
  inhibition of activity of purified PFK-1: not inhibit
[3]
  IC50: 2.42 µM
[4]
  IC50: 0.72 µM
MDA-MB-468
  GI50: 1.66 µM
